{"source": "ChEMBL document CHEMBL1154246", "about": "“Spirobisnaphthalene analogues from the endophytic fungus Preussia sp” (J Nat Prod, 2009)", "key": {"Staphylococcus aureus [1]": {"tested_on": "Staphylococcus aureus", "assay": "Antibacterial activity against Staphylococcus aureus CMCC B26003 at 10 ug/disk after 24 hrs by paper disk method", "assay_type": "functional", "details": "CMCC B26003, 24 h, read-out: IZ", "outline": "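Paper-disk diffusion against S. aureus at 10 µg/disk on MH agar, inoculum 10^6 cfu/mL from MHB broth, 6 mm disks, 37 °C for 24 h. Inhibition zone diameter recorded in mm, n = 3.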"}, "Candida albicans [2]": {"tested_on": "Candida albicans", "assay": "Antifungal activity against Candida albicans ATCC 10231 at 25 ug/disk after 48 hrs by paper disk method", "assay_type": "functional", "details": "ATCC 10231, 48 h, read-out: IZ", "outline": "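C. albicans ATCC 10231 grown in SDB broth culture, adjusted to a final 10^5 cfu/mL, and spread on SD agar. Sample loaded onto 6 mm paper disks placed on the agar surface. Plates incubated at 25 °C for 48 h. Read-out is the diameter of the inhibition zone in mm.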"}, "BGC-823": {"tested_on": "BGC-823", "assay": "Cytotoxicity against human BGC823 cells by MTT assay", "assay_type": "functional, cell-based", "outline": "(§1)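 MTT viability read-out in human cancer lines: A2780 ovarian, BEL-7404 liver, A-549, BGC-823 and HCT-8. IC50 derived from the concentration–response data.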"}, "HCT-8": {"tested_on": "HCT-8", "assay": "Cytotoxicity against human HCT8 cells by MTT assay", "assay_type": "functional, cell-based", "outline": "as §1"}, "[3]": {"assay": "Cytotoxicity against human Bel7404 cells by MTT assay", "assay_type": "functional, cell-based, BEL-7404", "outline": "as §1"}, "Candida albicans [4]": {"tested_on": "Candida albicans", "assay": "Antifungal activity against Candida albicans ATCC 10231 at 50 ug/disk after 48 hrs by paper disk method", "assay_type": "functional, organism-based", "outline": "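C. albicans grown in SDB broth, final 10^5 cfu/mL. Compound applied to 6 mm paper disks at 50 µg/disk on SD agar and incubated at 25 °C for 48 h. Zone of inhibition measured in mm.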"}, "Staphylococcus aureus [5]": {"tested_on": "Staphylococcus aureus", "assay": "Antibacterial activity against Staphylococcus aureus CMCC B26003 after 24 hrs by agar dilution method", "assay_type": "functional", "outline": "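S. aureus prepared from broth culture in MHB, final inoculum 10^6 cfu/mL. Agar dilution following NCCLS 2002 criteria, with 11 concentrations from 800 down to 0.78 µM (twofold steps).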"}, "Staphylococcus aureus [6]": {"tested_on": "Staphylococcus aureus", "assay": "Antibacterial activity against Staphylococcus aureus CMCC B26003 at 5 ug/disk after 24 hrs by paper disk method", "assay_type": "functional", "outline": "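S. aureus grown in MHB broth, final 10^6 cfu/mL. Compound loaded onto 6 mm paper disks at 5 µg/disk and placed on MH agar, 37 °C for 24 h. Inhibition zone diameter measured in mm, n = 3.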"}, "A2780": {"tested_on": "A2780", "assay": "Cytotoxicity against human A2780 cells by MTT assay", "assay_type": "functional, cell-based", "outline": "as §1"}, "A549": {"tested_on": "A549", "assay": "Cytotoxicity against human A549 cells by MTT assay", "assay_type": "functional, cell-based", "outline": "as §1"}, "[7]": {"details": "Homo sapiens, BGC-823, read-out: IC50"}, "[8]": {"details": "Homo sapiens, HCT-8, read-out: IC50"}, "[9]": {"details": "Homo sapiens, BEL-7404, read-out: IC50"}}, "note": "Activity calls are given as the source filed them."}
{"smiles": "CC1(C)S[C@@H]2[C@H](NC(=O)[C@H](N)c3ccccc3)C(=O)N2[C@H]1C(=O)O", "note": "[AMPICILLIN SODIUM]", "values": [{"measurement": "zone of inhibition at 10 µg/disc", "setting": "Staphylococcus aureus [1]", "result": 38.2, "unit": "mm"}]}
{"smiles": "OC(Cn1cncn1)(Cn1cncn1)c1ccc(F)cc1F", "note": "[FLUCONAZOLE]", "values": [{"measurement": "zone of inhibition at 25 µg/disc", "setting": "Candida albicans [2]", "result": 31.3, "unit": "mm"}]}
{"smiles": "CC(=O)O[C@H]1C(=O)[C@@]2(C)[C@H]([C@H](OC(=O)c3ccccc3)[C@]3(O)C[C@H](OC(=O)[C@H](O)[C@@H](NC(=O)c4ccccc4)c4ccccc4)C(C)=C1C3(C)C)[C@]1(OC(C)=O)CO[C@@H]1C[C@@H]2O", "note": "[PACLITAXEL]", "values": [{"measurement": "IC50", "setting": "BGC-823; [7]", "result": 3.3, "unit": "nM"}, {"measurement": "IC50", "setting": "HCT-8; [8]", "result": 3.6, "unit": "nM"}, {"measurement": "IC50", "setting": "[3]; [9]", "result": 12.3, "unit": "nM"}]}
{"smiles": "O=C1C=CC(=O)C12C=CC1(Oc3cccc4cccc(c34)O1)C2O", "note": "(centres undefined) [SPIROPREUSSIONE A]", "values": [{"measurement": "Activity", "setting": "Candida albicans [4]", "result": "inactive"}, {"measurement": "IC50", "setting": "BGC-823; [7]", "result": "> 10000", "unit": "nM"}, {"measurement": "MIC", "setting": "Staphylococcus aureus [5]; CMCC B26003, 24 h", "result": 25, "unit": "µM"}, {"measurement": "zone of inhibition at 5 µg/disc", "setting": "Staphylococcus aureus [6]; CMCC B26003, 24 h, read-out: IZ", "result": 16.4, "unit": "mm"}, {"measurement": "IC50", "setting": "A2780; Homo sapiens, A2780, read-out: IC50", "result": 2400, "unit": "nM"}, {"measurement": "IC50", "setting": "HCT-8; [8]", "result": "> 10000", "unit": "nM"}, {"measurement": "IC50", "setting": "[3]; [9]", "result": 3000, "unit": "nM"}, {"measurement": "IC50", "setting": "A549; Homo sapiens, A549, read-out: IC50", "result": "> 10000", "unit": "nM"}]}
{"smiles": "O=C1C=Cc2cc3c(c4ccc(O)c1c24)C1(Oc2cccc4cccc(c24)O1)C1C(=O)C=CC31O", "note": "(centres undefined) [SPIROPREUSSIONE B]", "values": [{"measurement": "Activity", "setting": "Candida albicans [4]", "result": "inactive"}, {"measurement": "IC50", "setting": "BGC-823; bgc-823", "result": "Not Active"}, {"measurement": "MIC", "setting": "Staphylococcus aureus [5]", "result": "inactive"}, {"measurement": "inhibition zone (IZ)", "setting": "Staphylococcus aureus [6]", "result": "inactive"}, {"measurement": "IC50", "setting": "A2780; a2780", "result": "Not Active"}, {"measurement": "IC50", "setting": "HCT-8; hct-8", "result": "Not Active"}, {"measurement": "IC50", "setting": "[3]; bel-7404", "result": "Not Active"}, {"measurement": "IC50", "setting": "A549; a549", "result": "Not Active"}]}
{"smiles": "Oc1ccc2c(c1)C1(Oc3cccc4cccc(c34)O1)[C@@H]1O[C@@H]1[C@@H]2O", "note": "[SPIROPREUSSOMERIN A]", "values": [{"measurement": "Activity", "setting": "Candida albicans [4]", "result": "inactive"}, {"measurement": "IC50", "setting": "BGC-823; bgc-823", "result": "Not Active"}, {"measurement": "MIC", "setting": "Staphylococcus aureus [5]", "result": "inactive"}, {"measurement": "inhibition zone (IZ)", "setting": "Staphylococcus aureus [6]", "result": "inactive"}, {"measurement": "IC50", "setting": "A2780; a2780", "result": "Not Active"}, {"measurement": "IC50", "setting": "HCT-8; hct-8", "result": "Not Active"}, {"measurement": "IC50", "setting": "[3]; bel-7404", "result": "Not Active"}, {"measurement": "IC50", "setting": "A549; a549", "result": "Not Active"}]}
